We go through six compounds from ChEMBL document CHEMBL1133007, “Synthesis and in vitro evaluation of novel morpholinyl- and methylpiperazinylacyloxyalkyl prodrugs of 2-(6-methoxy-2-naphthyl)propionic acid (Naproxen) for topical drug delivery” (J Med Chem, 2000).

Values after ≈ are worked out from the molar mass of the structure shown.

Data set [1] is described as follows: Evaluated for the time by which 50% of total naproxen is formed in 80% human serum at a pH of 7.4. In kind it is ADME. The following applies: pH 7.4. In short, it runs like this:
(§1)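 Human serum diluted to 80% with 0.16 M phosphate buffer pH 7.4, 37 °C. Prodrug dissolved in buffer, then preheated serum added. Aliquots were quenched in ethanol and centrifuged, and the supernatant was analysed by HPLC for remaining prodrug and released naproxen. Pseudo-first-order t1/2 came from the slope of log remaining prodrug vs time. f50% is the time at which 50% of total naproxen formed. Mean of n = 2.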

The species entered for data set [2] is Homo sapiens. Description: Evaluated for the Steady-state fluxes (Jss) for delivery of total Naproxen species through excised human skin in Vitro in Isotonic phosphate buffer (0.05 M) at pH 5.0. In kind it is ADME. In short, it runs like this: (§2)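 Excised postmortem human skin, epidermis heat-separated (60 °C water, 2 min), dried, frozen, then rehydrated and mounted in Franz-type diffusion cells (area 0.71 cm2). Donor was a saturated suspension in 0.05 M phosphate buffer at the stated pH. Receptor was isotonic 0.05 M phosphate pH 7.4, stirred at 37 °C and sampled at intervals. Total naproxen, intermediate and prodrug were measured by HPLC. Jss is the steady-state slope per area; mean ± SE, n = 3-12.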

Data set [3] is described as follows: Evaluated for the solubility in aqueous solution at pH 5.0. In kind it is ADME. In short, it runs like this: (§3)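 Excess compound was stirred in 0.16 M phosphate buffer at room temperature, 60 min at pH 5.0 or 30 min at pH 7.4, with pH held constant. The mixture was filtered (0.45 µm) and the filtrate quantified by reversed-phase HPLC.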
A short description of data set [4]: Evaluated for 50% hydrolysis rate in phosphate buffer at 5.0 at 37 degrees C. The following applies: pH 5. In kind it is ADME. In short, it runs like this:
(§4)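 Chemical stability in phosphate buffer (0.16 M, ionic strength 0.5) at pH 7.4 or 5.0, in a 37 °C thermostatted water bath. Samples were taken at intervals and analysed by HPLC for remaining prodrug. Pseudo-first-order t1/2 was calculated from the slope of the linear part of log remaining prodrug vs time.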

Data set [5] can be described thus: Evaluated for the solubility in aqueous solution at pH 7.4. Type of data set: ADME. Put shortly: as §3
The species entered for data set [6] is Homo sapiens. Description: Evaluated for the Steady-state fluxes (Jss) for delivery of total Naproxen species through excised human skin in Vitro in Isotonic phosphate buffer (0.05 M) at pH 7.4. Type of data set: ADME. In short, it runs like this: as §2
The nature of data set [7]: Evaluated for 50% hydrolysis rate in phosphate buffer at pH 7.4 at 37 degrees C. In kind it is ADME. In short, it runs like this: as §4
A short description of data set [8]: Evaluated for 50% hydrolysis rate in 80% human serum at a pH of 7.4. In kind it is ADME. The following applies: pH 7.4. Put shortly: as §1
Data set [9] in a line: Evaluated for the apparent partition coefficient between 1-octanol and phosphate buffer at pH 5.0. Type of data set: physicochemical. The conditions noted are these: 1-octanol/phosphate buffer. In short, it runs like this: (§5)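 Shake-flask log Papp at room temperature. Compound in phosphate buffer (pH 5.0 or 7.4) was shaken with buffer-saturated 1-octanol for 30 min (pH 5.0) or 15 min (pH 7.4), and phases were separated by centrifugation. Buffer-phase concentration was measured by HPLC before and after partitioning.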

Data set [10] in a line: Evaluated for the apparent partition coefficient between 1-octanol and phosphate buffer at pH 7.4. In kind it is physicochemical. The conditions noted are these: 1-octanol/phosphate buffer. Put shortly:
as §5

Data set [11] is filed under the species Homo sapiens. Description: Evaluated for the Steady-state fluxes (Jss) for delivery of total Naproxen species through excised human skin in vitro in Isotonic phosphate buffer (0.05 M) at pH 5.0. Type of data set: ADME. Put shortly:
as §2

The species entered for data set [12] is Homo sapiens. Briefly: Evaluated for the Steady-state fluxes (Jss) for delivery of total Naproxen species through excised human skin in vitro in isotonic phosphate buffer (0.05 M) at pH 5.0. In kind it is ADME. Put shortly: as §2
The species entered for data set [13] is Homo sapiens. Briefly: Evaluated for the Steady-state fluxes (Jss) for delivery of total Naproxen species through excised human skin in vitro in isotonic phosphate buffer (0.05 M) at pH 7.4. In kind it is ADME. In short, it runs like this:
as §2

A short description of data set [14]: Evaluated for the hydrolysis rate in phosphate buffer at pH 7.4 at 37 degrees Centigrade. In kind it is ADME. In short, it runs like this:
as §4

Data set [15] is described as follows: Evaluated for the hydrolysis rate in phosphate buffer at 5.0 at 37 degrees Centigrade. In kind it is ADME. The conditions noted are these: pH 5. Put shortly:
as §4

The nature of data set [16]: Evaluated for the hydrolysis rate in 80% human serum (mean; n=2) at a pH of 7.4. The conditions noted are these: pH 7.4. Type of data set: ADME. In short, it runs like this:
as §1

`COc1ccc2cc(C(C)C(=O)OCCCCOC(=O)CN3CCN(C)CC3)ccc2c1` (configuration not stated) displayed a 50% naproxen formed in data set [1] of 7 min. For the same compound, the Jss was 0.2 nM hr-1 cm**-2 in the data set listed under Homo sapiens [2] and 7.2 nM hr-1 cm**-2 in the data set filed under Homo sapiens [6]. Further, the solubility (usually the concentration that dissolves in the medium under given conditions) in data set [3] came out at 16.2 mM (≈ 7170 µg/mL); in data set [5] it was 8.8 mM (≈ 3890 µg/mL). The half-life (commonly the time needed for the level to fall by half in the phase considered) was 1920 h in [4], 182 h in data set [7] and 0.05 h in data set [8]. The results for the log distribution coefficient (logD) in data set [9] and in [10] were 0.94 and 1.3, respectively.

Regarding `COc1ccc2cc(C(C)C(=O)OCCCCOC(=O)CCCN3CCN(C)CC3)ccc2c1` (configuration not stated), the Jss in the data set listed under Homo sapiens [11] is on record as 1.2 nM hr-1 cm**-2; in the data set filed under Homo sapiens [6], 13.2 nM hr-1 cm**-2. Also, in data set [1], the 50% naproxen formed is 3 min. Also, the solubility in data set [3] is 61 mM (≈ 28700 µg/mL); in data set [5] it was 50 mM (≈ 23500 µg/mL). Also, the half-life was 893 h in [4], 48 h in data set [7] and 0.0167 h in data set [8]. In addition, the log distribution coefficient (logD) – broadly, lipophilicity at a set pH, counting ionised and neutral species – in data set [9] is 1.41; in data set [10], 2.69.

`COc1ccc2cc(C(C)C(=O)OCCOC(=O)CN3CCN(C)CC3)ccc2c1` (configuration not stated) gave a 50% naproxen formed in [1] of 22 min. The Jss in the data set listed under Homo sapiens [2] is reported as 2.2 nM hr-1 cm**-2; in the data set filed under Homo sapiens [6], 24.6 nM hr-1 cm**-2. Besides, the solubility came to 5.3 mM (≈ 2200 µg/mL) in data set [3] and 4.1 mM (≈ 1700 µg/mL) in data set [5]. The half-life in [4] is 1600 h; in data set [7], 57.6 h; in [8] it was 0.433 h. Also, the figures for the pH-dependent lipophilicity (logD) in data set [9] and in [10] were 0.43 and 1.16, respectively.

`COc1ccc2cc(C(C)C(=O)OCCCCOC(=O)CN3CCOCC3)ccc2c1` (configuration not stated) returned a 50% naproxen formed in data set [1] of 11 min. Moreover, the half-life in [8] was determined as 0.217 h.

`COc1ccc2cc(C(C)C(=O)OCCCCOC(=O)CCN3CCN(C)CC3)ccc2c1` (configuration not stated): the results for the Jss in the data set filed under Homo sapiens [12] and in the data set listed under Homo sapiens [13] were 0.6 nM hr-1 cm**-2 and 7.7 nM hr-1 cm**-2, respectively. Moreover, in data set [1], the 50% naproxen formed worked out at 5 min. Also, the solubility turned out to be 142 mM (≈ 64700 µg/mL) in data set [3] and 432 mM (≈ 197000 µg/mL) in [5]. Further, the values for the half-life in [14], in [15] and in data set [16] were 16.8 h, 432 h and 4 min, respectively. The values for the logD in data set [9] and in data set [10] were 1.2 and 3.04, respectively.

As to `COc1ccc2cc(C(C)C(=O)OCCOC(=O)CN3CCOCC3)ccc2c1` (configuration not stated), the Jss in the data set filed under Homo sapiens [12] stood at 0.6 nM hr-1 cm**-2; in the data set listed under Homo sapiens [13] it was 0.7 nM hr-1 cm**-2. Also, the 50% naproxen formed in [1] came to 25 min. The solubility in data set [3] worked out at 0.05 mM (≈ 20.1 µg/mL); in data set [5], 0.07 mM (≈ 28.1 µg/mL). For the same compound, the half-life was 161 h in data set [4], 33.6 h in data set [7] and 0.333 h in data set [8]. Besides, the logD in data set [9] was found to be 2.62; in [10], 2.14.
